Measurements gathered from unrelated publications.
Each line is one published result; the experiments were not run side by side.
Target: Serine/threonine-protein kinase PAK 6 (PAK6, Homo sapiens, UniProt Q9NQU5)

SMILES	read-out	technique	tested at	remaining binding [%]
C[C@H]1CCN(c2nccc(-c3cnn4ncccc34)n2)C1	binding	–	1 µM	80
C[C@H](c1ccnc(Nc2nc3ccc(-c4cc(N(C)C)ncn4)cc3[nH]2)c1)N1CCN(C(=O)CC(F)(F)F)CC1	cell-free assay	competition with immobilised ligand	0.1 µM	100
FC(F)(F)Oc1cccc(-c2cnc3ccc(-c4ccncc4)nn23)c1	cell-free assay	competition with immobilised ligand	5 µM	53
O=C(NC[C@@H]1[C@H]2CN(C(=O)OCc3cc(C(F)(F)F)cc(C(F)(F)F)c3)C[C@@H]12)c1ccc2[nH]nnc2c1	cell-free assay	competition with immobilised ligand	1 µM	93
COc1cnc(Nc2cccc(S(N)(=O)=O)c2)nc1N1CCN(c2ccccc2)C(=O)C1	binding	competition with immobilised ligand	1 µM	100
Cc1cnn2ncc(-c3ccnc(N(C)C)n3)c2c1	binding	–	1 µM	93
CC1=C(C#N)[C@@H](c2ccc3[nH]nc(C)c3c2)C(C#N)=C(c2ccc(Cl)cc2)N1	cell-free assay	competition with immobilised ligand	1 µM	100
O=C(c1ccc(Nc2ncc(Cl)c(-c3ccc(Cl)s3)n2)cc1)N1CCC(N2CCCC2)CC1	binding	competition with immobilised ligand	1 µM	52
CC1CCCN1c1nccc(-c2cnn3ncccc23)n1 (centres unmarked)	binding	–	1 µM	100
O=C(c1ccc(Nc2ncc(Cl)c(-c3cc4ccccc4s3)n2)cc1)N1CCC(N2CCCC2)CC1	binding	competition with immobilised ligand	1 µM	62
COc1ncc2cc3ccccc3nc2c1C#N	cell-free assay	competition with immobilised ligand	5 µM	94
O=C(NCCCN1CCOCC1)c1ccc(Nc2ncc(Cl)c(-c3ccc(Cl)s3)n2)cc1	binding	competition with immobilised ligand	1 µM	74
CCN1CCN(Cc2ccc(C(=O)Nc3ccc(C)c(Oc4ccc5c(c4)CC(=O)N5)c3)cc2C(F)(F)F)CC1	binding	competition with immobilised ligand	1 µM	100
CNC(=O)Nc1ccc2c(c1)CC[C@@]21OC(=O)N(CC(=O)N(Cc2ccc(F)cc2)[C@@H](C)C(F)(F)F)C1=O	cell-free assay	competition with immobilised ligand	1 µM	91
CN(C)c1ncc(F)c(-c2cnn3ncccc23)n1	binding	–	1 µM	100
CCCCN(CCCC)C(=O)CN1C[C@@H](c2cc(OC)c3c(c2)OCO3)[C@H](C(=O)O)[C@H]1CC(C)(C)CCC	cell-free assay	competition with immobilised ligand	1 µM	100
c1cnn2ncc(-c3ccnc(N4CCC45COC5)n3)c2c1	binding	–	1 µM	81
O=C(NCC1CCOCC1)c1n[nH]cc1NC(=O)c1c(F)cccc1F	binding	competition with immobilised ligand	1 µM	86
N#CC1(c2ccccn2)CCN(Cc2cc(C(=O)N3CCCC3)c(=O)n3ccccc23)CC1	cell-free assay	competition with immobilised ligand	1 µM	100
CN(c1nccc(-c2cnn3ncccc23)n1)C1CC1	binding	–	1 µM	100
